This assay deals with Muscarinic acetylcholine receptor M1 (Homo sapiens) (UniProt P11229). The experiment in a line: M1 positive allosteric modulation, counter-screen, dose response, counter-screen for M4 PAM project, human, CHO cells, calcium fluorescence (AID 588744). The note with it: CHO hM1 calcium mobilization, Fluo-4 fluorescence. Summed up: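 assay system = Fluo-4-loaded CHO cells expressing human M1 muscarinic receptor | probe or stimulus = acetylcholine at EC20, then acetylcholine at EC80 | timing = 144 s compound preincubation, EC80 ACh 86 s after EC20, 37 °C | signal = Fluo-4 calcium fluorescence | controls = maximal acetylcholine response at 1 mM as normalization reference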
Muscarinic acetylcholine receptor M1 (Homo sapiens), sequence (P11229 whole entry, looked up): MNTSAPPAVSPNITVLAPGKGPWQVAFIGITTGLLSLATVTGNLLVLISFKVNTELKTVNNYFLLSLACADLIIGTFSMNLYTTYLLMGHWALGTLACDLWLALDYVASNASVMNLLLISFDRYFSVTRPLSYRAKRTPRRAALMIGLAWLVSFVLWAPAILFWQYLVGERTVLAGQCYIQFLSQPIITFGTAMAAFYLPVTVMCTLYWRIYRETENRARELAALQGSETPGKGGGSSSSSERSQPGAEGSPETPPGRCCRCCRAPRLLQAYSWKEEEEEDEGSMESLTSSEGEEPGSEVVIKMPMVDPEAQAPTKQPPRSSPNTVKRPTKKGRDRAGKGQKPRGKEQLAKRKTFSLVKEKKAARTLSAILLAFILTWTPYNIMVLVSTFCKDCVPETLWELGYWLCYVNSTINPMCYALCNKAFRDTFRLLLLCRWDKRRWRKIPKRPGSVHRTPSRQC
On the technique in general: A counterscreen serves to expose hits that act by an unwanted route or on another target.

Active and inactive are the calls of the source.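 The calls were made as follows: active = compounds whose response rose with dose, given a half-maximal potency and peak effect versus acetylcholine; inactive = the rest.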

Turning to `Cc1nc2sc(C(=O)NCc3cccc(F)c3F)c(N)c2c(C)c1Cl`, the “% ACh max response” value (at 30 µM (top of the series)) is “inactive”.

With `Cc1nc2sc(C(=O)NCc3ccncn3)c(N)c2c(C)c1Cl`, under “at 30 µM (top of the series)”, the “% ACh max response” value was “inactive”.

In the case of `Cc1nc2sc(C(=O)NCc3ccccc3)c(N)c2c(C)c1Cl`, where the note is “at 37.4 µM (top of the series)”, the “% ACh max response” value was “inactive”.

As for `Cc1nc2sc(C(=O)NCc3cccnc3)c(N)c2c(C)c1Cl`, the “% ACh max response” value (at 45.3 µM (top of the series)) was “inactive”.

Turning to `Cc1nc2sc(C(=O)NCc3ccncc3)c(N)c2c(C)c1Cl`, the “% ACh max response” value (at 45.3 µM (top of the series)) was “inactive”.

In the case of `Cc1nc2sc(C(=O)NCCc3ccncc3)c(N)c2c(C)c1Cl`, the “% ACh max response” value (at 30 µM (top of the series)) is “inactive”.

The term EC50 denotes the concentration at which the effect is half-maximal. In the case of `Cc1nc2sc(C(=O)NC3CC3)c(N)c2c(C)c1Cl`, the EC50 was 969 nM.

In the case of `Cc1nc2sc(C(=O)NCc3nccs3)c(N)c2c(C)c1Cl`, the “% ACh max response” value (at 30 µM (top of the series)) was “inactive”.

Take `Cc1nc2sc(C(=O)NCc3ccc4c(c3)OCO4)c(N)c2c(C)c1Cl`: for the setting “at 36.8 µM (top of the series)”, the “% ACh max response” value is “inactive”.

Values taken from PubChem BioAssay AID588744 (Vanderbilt Specialized Chemistry Center, 2011).
